In ChEMBL document CHEMBL4196145, “Antitumor Activity of Diterpenoids from Jatropha gossypiifolia: Cell Cycle Arrest and Apoptosis-Inducing Activity in RKO Colon Cancer Cells” (J Nat Prod, 2018):
Active and inactive are the calls of the source. No cut-off for these calls is given here.

Tests used:
LoVo = assay: Growth inhibition of human LoVo cells after 48 hrs by CCK-8 assay; type: functional, cell-based
RKO [1] = assay: Growth inhibition of human RKO cells after 48 hrs by CCK-8 assay; type: functional, cell-based
Method in brief: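 CCK-8 (WST-8) was then added for 1 h at 37 °C and optical density read at 450 nm. Survival was expressed relative to untreated control wells and IC50 calculated. Three independent experiments.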

RKO [2] = assay: Induction of apoptosis in human RKO cells assessed as necrotic cells at 2.6 uM after 24 hrs by annexin V-FITC/propidium iodide staining based flow cytometry (reference value: 0.035%); type: functional
Method in brief: (§1)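 Annexin V-FITC/PI kit assay. RKO cells were treated for 24 h at 37 °C with compound, DMSO or 5-FU, collected and washed twice with PBS. They were resuspended in binding buffer and stained with annexin V-FITC and PI for 20 min at 37 °C in the dark. Flow cytometry was run immediately, with viable, early/late apoptotic and necrotic fractions read.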

RKO [3] = assay: Cell cycle arrest in human RKO cells assessed as accumulation at S phase at 2.6 uM after 24 hrs by propidium iodide staining based flow cytometry (reference value: 37.89%); type: functional
RKO [4] = assay: Induction of apoptosis in human RKO cells assessed as nuclear condensation at 2.6 to 5.2 uM after 24 hrs by DAPI staining based fluorescence microscopy; type: functional, cell-based
RKO [5] = assay: Induction of apoptosis in human RKO cells assessed as viable cells at 2.6 uM after 24 hrs by annexin V-FITC/propidium iodide staining based flow cytometry (reference value: 94.1%); type: functional; conditions: read-out: Activity; method in brief: as §1
RKO [6] = assay: Induction of apoptosis in human RKO cells assessed as early apoptotic cells at 2.6 uM after 24 hrs by annexin V-FITC/propidium iodide staining based flow cytometry (reference value: 1.98%); type: functional; method in brief: as §1
RKO [7] = assay: Cell cycle arrest in human RKO cells assessed as accumulation at S phase at 5.2 uM after 24 hrs by propidium iodide staining based flow cytometry (reference value: 37.89%); type: functional
RKO [8] = assay: Cell cycle arrest in human RKO cells assessed as accumulation at G1 phase at 2.6 uM after 24 hrs by propidium iodide staining based flow cytometry (reference value: 51.13%); type: functional
RKO [9] = assay: Induction of apoptosis in human RKO cells assessed as viable cells at 5.2 uM after 24 hrs by annexin V-FITC/propidium iodide staining based flow cytometry (reference value: 94.1%); type: functional; conditions: read-out: Activity; method in brief: as §1
RKO [10] = assay: Cell cycle arrest in human RKO cells assessed as accumulation at G2/M phase at 2.6 uM after 24 hrs by propidium iodide staining based flow cytometry (reference value: 10.97%); type: functional
RKO [11] = assay: Cell cycle arrest in human RKO cells assessed as accumulation at G1 phase at 5.2 uM after 24 hrs by propidium iodide staining based flow cytometry (reference value: 51.13%); type: functional
RKO [12] = assay: Induction of apoptosis in human RKO cells assessed as necrotic cells at 5.2 uM after 24 hrs by annexin V-FITC/propidium iodide staining based flow cytometry (reference value: 0.035%); type: functional; method in brief: as §1
RKO [13] = assay: Induction of apoptosis in human RKO cells assessed as nuclear fragmentation at 2.6 to 5.2 uM after 24 hrs by DAPI staining based fluorescence microscopy; type: functional, cell-based
RKO [14] = assay: Antimigratory activity against human RKO cells at 2.6 to 5.2 uM after 48 hrs by wound healing based inverted microscopy; type: functional, cell-based
Method in brief: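 Scratch-wound assay. RKO monolayers above 90% confluence were scratched with a sterile pipette tip and debris rinsed off with PBS. Cells were then kept in MEM with 2% FBS at 37 °C with compound, DMSO vehicle or 5-FU. Wounds were photographed by inverted microscopy at 0 and 48 h, and scratch area was compared with the original wound.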

RKO [15] = assay: Induction of apoptosis in human RKO cells assessed as late apoptotic cells at 2.6 uM after 24 hrs by annexin V-FITC/propidium iodide staining based flow cytometry (reference value: 3.91%); type: functional; method in brief: as §1
RKO [16] = assay: Induction of apoptosis in human RKO cells at 5.2 uM after 24 hrs by DAPI staining based fluorescence microscopy; type: functional, cell-based
RKO [17] = assay: Induction of apoptosis in human RKO cells assessed as early apoptotic cells at 5.2 uM after 24 hrs by annexin V-FITC/propidium iodide staining based flow cytometry (reference value: 1.98%); type: functional; method in brief: as §1
RKO [18] = assay: Induction of apoptosis in human RKO cells after 24 hrs by annexin V-FITC/propidium iodide staining based flow cytometry; type: functional, cell-based; method in brief: as §1
RKO [19] = assay: Cell cycle arrest in human RKO cells assessed as accumulation at G2/M phase at 5.2 uM after 24 hrs by propidium iodide staining based flow cytometry (reference value: 10.97%); type: functional
RKO [20] = assay: Induction of apoptosis in human RKO cells assessed as late apoptotic cells at 5.2 uM after 24 hrs by annexin V-FITC/propidium iodide staining based flow cytometry (reference value: 3.91%); type: functional; method in brief: as §1
RKO [21] = assay: Induction of apoptosis in human RKO cells assessed as viable cells at 10.2 uM after 24 hrs by annexin V-FITC/propidium iodide staining based flow cytometry (reference value: 94.1%); type: functional; conditions: read-out: Activity
RKO [22] = assay: Induction of apoptosis in human RKO cells assessed as late apoptotic cells at 20.4 uM after 24 hrs by annexin V-FITC/propidium iodide staining based flow cytometry (reference value: 3.91%); type: functional
RKO [23] = assay: Induction of apoptosis in human RKO cells assessed as early apoptotic cells at 20.4 uM after 24 hrs by annexin V-FITC/propidium iodide staining based flow cytometry (reference value: 1.98%); type: functional
RKO [24] = assay: Cell cycle arrest in human RKO cells assessed as accumulation at S phase at 10.2 uM after 24 hrs by propidium iodide staining based flow cytometry (reference value: 37.89%); type: functional
RKO [25] = assay: Cell cycle arrest in human RKO cells assessed as accumulation at G1 phase at 10.2 uM after 24 hrs by propidium iodide staining based flow cytometry (reference value: 51.13%); type: functional
RKO [26] = assay: Induction of apoptosis in human RKO cells assessed as necrotic cells at 20.4 uM after 24 hrs by annexin V-FITC/propidium iodide staining based flow cytometry (reference value: 0.035%); type: functional
RKO [27] = assay: Induction of apoptosis in human RKO cells assessed as viable cells at 20.4 uM after 24 hrs by annexin V-FITC/propidium iodide staining based flow cytometry (reference value: 94.1%); type: functional; conditions: read-out: Activity
RKO [28] = assay: Cell cycle arrest in human RKO cells assessed as accumulation at G2/M phase at 20.4 uM after 24 hrs by propidium iodide staining based flow cytometry (reference value: 10.97%); type: functional
RKO [29] = assay: Cell cycle arrest in human RKO cells assessed as accumulation at G2/M phase at 10.2 uM after 24 hrs by propidium iodide staining based flow cytometry (reference value: 10.97%); type: functional
RKO [30] = assay: Cell cycle arrest in human RKO cells assessed as accumulation at G1 phase at 20.4 uM after 24 hrs by propidium iodide staining based flow cytometry (reference value: 51.13%); type: functional
RKO [31] = assay: Induction of apoptosis in human RKO cells assessed as early apoptotic cells at 10.2 uM after 24 hrs by annexin V-FITC/propidium iodide staining based flow cytometry (reference value: 1.98%); type: functional
RKO [32] = assay: Induction of apoptosis in human RKO cells assessed as late apoptotic cells at 10.2 uM after 24 hrs by annexin V-FITC/propidium iodide staining based flow cytometry (reference value: 3.91%); type: functional
RKO [33] = assay: Cell cycle arrest in human RKO cells assessed as accumulation at S phase at 20.4 uM after 24 hrs by propidium iodide staining based flow cytometry (reference value: 37.89%); type: functional
RKO [34] = assay: Induction of apoptosis in human RKO cells assessed as necrotic cells at 10.2 uM after 24 hrs by annexin V-FITC/propidium iodide staining based flow cytometry (reference value: 0.035%); type: functional

In the case of `C=C(C)[C@@H]1/C=C/[C@@H](C)C(=O)[C@H]2C[C@@H](C)[C@@H](O)/C2=C/[C@@H](C)C(=O)C1`, the “growth inhibition (GI)” value (LoVo) is reported as “inactive” and the “growth inhibition (GI)” value (RKO [1]) is reported as “inactive”.

In the case of `C=C1CC[C@@H](C(=C)C)[C@@H]2C=C(C)C(=O)C3=C(C(=O)[C@@H](C)[C@H]3O)[C@@H]12`, the Activity (RKO [2]) is reported as 0.404%, the Activity (RKO [3]) is reported as 37.68% and the Activity (RKO [4]) is reported as “Active”. The viability at 2.6 µM (RKO [5]) was 59.9%, the Activity (RKO [6]) was 12.1% and the Activity (RKO [7]) was 38.18%. The IC50 (LoVo) was 14.5 µM, the Activity (RKO [8]) was 44.03% and the viability at 5.2 µM (RKO [9]) was 9.5%. It also gave an Activity (RKO [10]) of 18.3%, an Activity (RKO [11]) of 36.06% and an Activity (RKO [12]) of 0.811%. The Activity (RKO [13]) was “Active”, the Activity (RKO [14]) was “Active” and the Activity (RKO [15]) was 27.6%. For the same compound, the IC50 (RKO [1]) was 2.6 µM, the Activity (RKO [16]) was “Active” and the Activity (RKO [17]) was 21.5%. For the same compound, the Activity (RKO [18]) was “Dose-dependent effect”, the Activity (RKO [19]) was 25.76% and the Activity (RKO [20]) was 68.2%.

With `CC(=O)O[C@H]1/C2=C/[C@@H](C)C(=O)C[C@H]3[C@@H](/C=C(\C)C(=O)[C@H]2C[C@H]1C)C3(C)C` the “growth inhibition (GI)” value (LoVo) was “inactive” and the “growth inhibition (GI)” value (RKO [1]) was “inactive”.

For `CC(=O)O[C@H]1C2=C[C@@H](C)C(=O)[C@H]3[C@H]4[C@@H](C[C@@H](C)[C@]3(O)[C@H]2C[C@H]1C)C4(C)C`, the “growth inhibition (GI)” value (LoVo) was “inactive” and the “growth inhibition (GI)” value (RKO [1]) was “inactive”.

`CC(=O)O[C@H]1/C2=C/[C@@H](C)C(=O)C[C@H]3[C@@H](C[C@@H](C)C(=O)[C@H]2C[C@H]1C)C3(C)C` was tested, and the “growth inhibition (GI)” value (LoVo) was “inactive” and the “growth inhibition (GI)” value (RKO [1]) was “inactive”.

In the case of `C/C1=C/C2=C(C[C@@H](C)C2)C(=O)[C@@]2(C)C(=O)CC(C)(C)[C@@H]2CC1=O`, the “growth inhibition (GI)” value (LoVo) is reported as “inactive” and the “growth inhibition (GI)” value (RKO [1]) is reported as “inactive”.

In the case of `C=C1CC[C@H]2[C@@H](c3c(C)c(O)c4c(c31)C(=O)[C@@H](C)C4)C2(C)C`, the “growth inhibition (GI)” value (LoVo) is reported as “inactive” and the “growth inhibition (GI)” value (RKO [1]) is reported as “inactive”.

In the case of `C=C(C)[C@@H]1/C=C/[C@@H](C)C(=O)[C@H]2C[C@@H](C)[C@@H](OC(C)=O)/C2=C/[C@](C)(O)C(=O)C1`, the “growth inhibition (GI)” value (LoVo) is reported as “inactive” and the “growth inhibition (GI)” value (RKO [1]) is reported as “inactive”.

With `C=C1CC[C@H]2[C@@H](c3c(C)c(O)c4c(c31)C(=O)[C@H](C)C4)C2(C)C` the “growth inhibition (GI)” value (LoVo) was “inactive” and the “growth inhibition (GI)” value (RKO [1]) was “inactive”.

In the case of `O=c1[nH]cc(F)c(=O)[nH]1` [FLUOROURACIL], the viability at 10.2 µM (RKO [21]) is reported as 69.2%, the Activity (RKO [22]) is reported as 36.7% and the Activity (RKO [23]) is reported as 11.6%. It also gave an Activity (RKO [24]) of 15.97%, an IC50 (LoVo) of 11.5 µM and an Activity (RKO [25]) of 62.56%. It also gave an Activity (RKO [26]) of 0.065%, a viability at 20.4 µM (RKO [27]) of 51.7% and an Activity (RKO [28]) of 21.48%. The Activity (RKO [29]) was 21.47%, the Activity (RKO [30]) was 66.4% and the IC50 (RKO [1]) was 10.2 µM. The Activity (RKO [31]) was 9.75%, the Activity (RKO [32]) was 20.8% and the Activity (RKO [33]) was 12.12%. The Activity (RKO [34]) was 0.289%.

With `C/C1=C/[C@]23O[C@H]2[C@H](C)CC3C(=O)[C@]2(C)C(=O)CC(C)(C)[C@H]2CC1=O` (stereo not given in full) the “growth inhibition (GI)” value (LoVo) was “inactive” and the “growth inhibition (GI)” value (RKO [1]) was “inactive”.

`C=C(C)[C@@H]1/C=C/[C@@H](C)C(=O)[C@H]2C[C@@H](C)[C@@H](OC(C)=O)/C2=C/[C@@H](C)C(=O)C1` was tested, and the “growth inhibition (GI)” value (LoVo) was “inactive” and the “growth inhibition (GI)” value (RKO [1]) was “inactive”.

With `C/C1=C/C2=C(C[C@H](C)C2)C(=O)[C@@]2(C)C(=O)CC(C)(C)[C@@H]2CC1=O` the “growth inhibition (GI)” value (LoVo) was “inactive” and the “growth inhibition (GI)” value (RKO [1]) was “inactive”.

In the case of `C=C(C)[C@@H]1/C=C/[C@@H](C)C(=O)[C@H]2C[C@@H](C)[C@@H](OC(C)=O)[C@H]2/C=C(/C)C(=O)C1`, the “growth inhibition (GI)” value (LoVo) is reported as “inactive” and the “growth inhibition (GI)” value (RKO [1]) is reported as “inactive”.

In the case of `CC(=O)O[C@H]1/C2=C/[C@@H](C)C(=O)C[C@H]3[C@@H](/C=C(\C)C(=O)[C@@]2(O)C[C@H]1C)C3(C)C`, the “growth inhibition (GI)” value (LoVo) is reported as “inactive” and the “growth inhibition (GI)” value (RKO [1]) is reported as “inactive”.

In the case of `CC1=C2CC(C)(C)/C=C/C(=O)/C(C)=C\C3=C[C@H](C)C[C@]3(O2)C1=O` [JATROPHONE], the IC50 (LoVo) is reported as 18.6 µM and the IC50 (RKO [1]) is reported as 8 µM.
